In brackets after ≈: the same amount, converted by molar mass. Where two headings read alike, the source gives them in different places.
Assays:
[1] = ABTS radical scavenging activity; conditions: positive control
In short: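 Test fractions in 70 % ethanol at 2–8 µg/mL; positive control at 1–7 µg/mL. Radical made by holding 7 mM ABTS with 0.14 M K₂S₂O₈ for 14 h, then diluted 35-fold in anhydrous ethanol. Sample mixed with radical solution, 6 min dark at 30°C, A734.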

[2] = system: Caco-2 cells; assay: Inhibition of H2O2-induced intracellular ROS production; type: cell-based; conditions: positive control 10 μg/mL, 1.0 mmol/L H2O2 6 h; H2O2 group 181.61 %
[3] = DPPH radical scavenging activity; conditions: positive control
In short: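 Test fractions in 80 % methanol at 2–14 µg/mL; positive control at 1–7 µg/mL. 50 µL sample plus 200 µL 0.1 mM DPPH in methanol, kept from light and shaken 30 min, then read at 517 nm.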

[4] = system: Caco-2 cells; assay: Cytoprotective activity against H2O2-induced cell apoptosis; type: cell-based; conditions: positive control 10 μg/mL; H2O2 group 23.84 %, control 3.92 %
[5] = biological target: T1, DPP-IV (Homo sapiens, UniProt P27487); assay: biochemical
[6] = biological target: T1, DPP-IV; conditions: read-out: IC50 DPP-IV; ref Li et al., 2022; cited from earlier work
[7] = biological target: α-glucosidase (Saccharomyces cerevisiae, UniProt P53341); conditions: read-out: IC50 α-glucosidase; ref Tan et al. (2017); cited from earlier work
[8] = read-out: IC50 DPP-Ⅳ, phenolic standards

T1 sequence (P27487 whole entry): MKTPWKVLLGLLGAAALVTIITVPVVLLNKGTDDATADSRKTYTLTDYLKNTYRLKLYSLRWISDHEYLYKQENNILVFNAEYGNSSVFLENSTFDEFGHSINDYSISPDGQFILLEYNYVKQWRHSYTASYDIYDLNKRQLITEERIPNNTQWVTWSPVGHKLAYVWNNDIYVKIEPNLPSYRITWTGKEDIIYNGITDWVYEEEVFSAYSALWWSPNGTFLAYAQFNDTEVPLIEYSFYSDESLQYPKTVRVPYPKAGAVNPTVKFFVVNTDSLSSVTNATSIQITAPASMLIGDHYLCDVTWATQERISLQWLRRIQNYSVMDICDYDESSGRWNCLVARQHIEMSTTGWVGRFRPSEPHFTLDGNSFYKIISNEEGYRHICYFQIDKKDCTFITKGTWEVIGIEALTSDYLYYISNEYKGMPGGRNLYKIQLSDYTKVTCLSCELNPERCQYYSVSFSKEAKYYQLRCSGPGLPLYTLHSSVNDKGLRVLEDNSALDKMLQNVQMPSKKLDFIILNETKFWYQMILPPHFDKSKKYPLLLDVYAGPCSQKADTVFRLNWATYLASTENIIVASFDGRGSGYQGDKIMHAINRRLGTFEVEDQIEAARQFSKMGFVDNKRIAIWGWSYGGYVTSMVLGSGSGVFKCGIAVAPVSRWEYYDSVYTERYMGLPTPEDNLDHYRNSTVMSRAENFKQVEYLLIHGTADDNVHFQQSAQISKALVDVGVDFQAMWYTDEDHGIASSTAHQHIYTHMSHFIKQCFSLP
Chain of α-glucosidase (P53341 whole entry): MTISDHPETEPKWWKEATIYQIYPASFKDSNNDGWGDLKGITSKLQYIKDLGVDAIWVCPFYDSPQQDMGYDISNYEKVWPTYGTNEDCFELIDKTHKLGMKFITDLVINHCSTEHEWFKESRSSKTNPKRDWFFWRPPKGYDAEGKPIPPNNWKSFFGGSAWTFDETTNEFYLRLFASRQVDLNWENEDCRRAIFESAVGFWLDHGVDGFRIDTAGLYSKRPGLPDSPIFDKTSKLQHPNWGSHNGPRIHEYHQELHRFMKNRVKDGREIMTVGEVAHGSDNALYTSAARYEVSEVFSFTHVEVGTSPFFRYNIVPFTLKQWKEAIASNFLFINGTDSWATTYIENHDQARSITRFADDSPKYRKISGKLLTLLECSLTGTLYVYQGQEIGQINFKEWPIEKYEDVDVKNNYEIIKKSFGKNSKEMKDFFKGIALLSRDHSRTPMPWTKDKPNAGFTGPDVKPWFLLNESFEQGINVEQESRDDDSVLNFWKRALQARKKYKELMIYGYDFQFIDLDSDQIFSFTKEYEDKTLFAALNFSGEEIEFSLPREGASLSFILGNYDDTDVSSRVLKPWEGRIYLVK

Row | SMILES | IC50 [5] | further results
1 | O=C1O[C@H]([C@@H](O)CO)C(O)=C1O [Vc] |  | IC50 ABTS radical scavenging [1]: 3.58 ± 0.03 µg/mL (≈ 20.3 µM); intracellular ROS level [2]: 110.92%; IC50 DPPH radical scavenging [3]: 1.93 ± 0.01 µg/mL (≈ 11 µM); apoptosis rate [4]: 6.58%
2 | Oc1cc(O)c2c(c1)O[C@H](c1cc(O)c(O)c(O)c1)[C@@H](O)C2 [Gallocatechin] | 81.9 ± 2.54 µM | 
3 | Oc1cc(O)c2c(c1)O[C@H](c1ccc(O)c(O)c1)[C@@H](O)C2 [(+) - Catechin] |  | IC50 [5, 8]: 132.8 ± 0.99 µM
4 | Oc1cc(O)c2c(c1)O[C@H](c1ccc(O)c(O)c1)[C@H](O)C2 [(-) - Epicatechin] | 104.3 ± 0.95 µM | 
5 | COC(=O)[C@]1(O)C[C@@H](O)[C@@H](O)[C@H](OC(=O)/C=C/c2ccc(O)c(O)c2)C1 [Methyl chlorogenic acid] |  | IC50 [5, 8]: 192 ± 1.93 µM
6 | O=C(O)/C=C/c1ccc(O)c(O)c1 [Caffeic acid] | 162.48 ± 0.16 µM | 
7 | O=C(/C=C/c1ccc(O)c(O)c1)O[C@@H]1C[C@](O)(C(=O)O)C[C@@H](O)[C@H]1O [Chlorogenic acid] | 31.2 ± 2.58 µM | IC50 [6]: 78.8 µM
8 | Oc1cc(O)c2c(c1)O[C@H](c1ccc(O)c(O)c1)[C@@H](O)C2 [catechin] |  | IC50 [7]: 13.4 µM

Second part, led by results:

Row | IC50 [5] | SMILES | further results
9 | > 200 µM | Oc1cc(O)c2c(c1)O[C@H](c1ccc(O)c(O)c1)[C@H](O)[C@H]2c1c(O)cc(O)c2c1O[C@H](c1ccc(O)c(O)c1)[C@@H](O)C2 [Procyanidin B1] | 
10 | > 200 µM | O=C(O)c1ccc(O)c(O)c1 [Protocatechuic acid] | 
11 | 78.92 ± 0.62 µM | O=C1c2c(O)cc(O)cc2OC(c2ccc(O)c(O)c2)C1O (centres unmarked) [Taxifolin] | 
12 | > 200 µM | O=C(O)c1ccccc1O [Salicylic acid] | 
13 | > 200 µM | O=C(O)[C@]1(O)C[C@@H](O)[C@@H](O)[C@H](O)C1 [Quinic acid] | 
